Sampled rows, rich in hits. Any-hit rate of the full collection: about 2.6%.
MC4R antagonist – antagonists of human melanocortin 4 receptor (MC4R); MC4R-expressing cells, MTII-stimulated cAMP, LANCE TR-FRET; AID 540295; inhibition, % at 6.5 µM; 360,000 tested, 0.48% active; P32245;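 active = inhibition above its plate's cutoff, the mean of tested wells on that plate plus 3 SD, cut at about 29% in these data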
Target sequence (P32245 whole entry, looked up): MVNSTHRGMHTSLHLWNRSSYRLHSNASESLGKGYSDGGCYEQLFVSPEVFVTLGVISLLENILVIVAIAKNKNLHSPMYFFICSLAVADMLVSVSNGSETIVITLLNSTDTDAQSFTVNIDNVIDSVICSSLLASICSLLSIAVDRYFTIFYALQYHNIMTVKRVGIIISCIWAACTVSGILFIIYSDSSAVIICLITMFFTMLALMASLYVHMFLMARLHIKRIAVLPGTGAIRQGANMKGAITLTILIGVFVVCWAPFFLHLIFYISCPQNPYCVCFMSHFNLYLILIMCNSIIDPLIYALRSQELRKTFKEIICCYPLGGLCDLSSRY
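System: U2OS cells stably expressing human melanocortin 4 receptor (MC4R). Reagent: Melanotan II challenge after compound preincubation. Doses: 6.5 µM. Times: 30-min compound, 1-h challenge, 1-h detection, room temperature. Measured by: TR-FRET with Eu-cAMP and labeled anti-cAMP, 671 nm. Replicates: singlicate.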
MC4R barr agon – agonists of human melanocortin 4 receptor (MC4R) beta-arrestin | P32245 | U2OS MC4R beta-arrestin complementation, luminescence; percent of melanotan II response, DMSO zero | activation, % at 8.9 µM | 360,000 tested, 0.98% active;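 active = activation above a per-plate cutoff, the mean activation of sample wells on that plate plus 3 SD, cut at about 8% in these data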
Tb MetRS inh – Trypanosoma brucei MetRS inhibition; 360,000 tested, 0.4% active; purified T. brucei MetRS, ATP depletion, Kinase-Glo luminescence; inhibition, % at 11.9 µM;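 active = inhibition above a per-plate cutoff of the control wells' mean inhibition plus 3 SD, cut at about 5.5% in these data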
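System: purified T. brucei MetRS enzyme / Detection: Kinase-Glo luciferase luminescence reporting remaining unconsumed ATP / Medium: HEPES buffer with MgCl2, KCl, DTT, spermine, BSA, pyrophosphatase / Replication: singlicate, one well per compound / Evaluation: percent inhibition relative to median high and low control wells / Schedule: 2 h aminoacylation at 25 °C after 15 min preincubation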
hiPSC survival – hiPSC single-cell survival enhancement; ATPlite luminescence; 100% = ROCK inhibitor wells, 0% = DMSO; survival enhancement, % at 20 µM; 360,000 tested, 0.044% active; AID 602274; in the data active = survival enhancement above about 18%;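 also: cells exposed to compounds for 16 hours before the ATP read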
ABCB6 inh 2 – human ABCB6 transporter inhibition; 360,000 tested, 0.19% active; AID 602162; fluorescence ratio to DMSO, % at 10 µM; Q9NP58; K562-ABCB6 porphyrin accumulation, flow cytometry, 1 h; hits give low values;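 active = fluorescence ratio to DMSO below 75%, the collection mean minus 3 SD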;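 also: signal is porphyrin accumulated inside mitochondria; lower ratio means ABCB6 inhibition with less porphyrin fluorescence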
Exocytosis inh – blocks lytic granule exocytosis; TALL-104 LAMP-1 surface exposure, flow cytometry; cells stimulated with thapsigargin and PMA; inhibition, % at 10 µM; 360,000 tested, 0.66% active;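 active = inhibition above about 55%, limit read from the data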
cAMP nonselect – U2OS forskolin cAMP inhibition counter-screen. shares compounds with MC4R antagonist. parental U2OS, LANCE TR-FRET. inhibition, % at 6.5 µM. 1,600 tested, 26% active. AID 602193;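 active = mean inhibition over triplicates above the low-control well mean plus 3 SD, set per campaign, cut at about 13% in these data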;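 also: signal is single emission at 671 nm which falls as cellular cAMP rises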
MC4R cAMP antag – human MC4R cAMP antagonism confirmation; shares compounds with MC4R antagonist; MC4R-expressing cells, MTII-stimulated cAMP, TR-FRET; inhibition, % at 6.5 µM; 1,600 tested, 27% active; AID 602195; in the data active = inhibition above about 29%
A number is an active result; 0 = inactive; ? = inconclusive; - = no result shown.

SMILES	MC4R antagonist	MC4R barr agon	Tb MetRS inh	hiPSC survival	ABCB6 inh 2	Exocytosis inh	cAMP nonselect	MC4R cAMP antag
O=C(OC1CCOC1=O)C1CCN(S(=O)(=O)c2ccccc2)CC1 (stereo unspecified)	34.7	0	0	0	0	0	18.0	42.9
O=C(OC1CCOC1=O)C1CCN(S(=O)(=O)c2ccc(Cl)c(C(F)(F)F)c2)CC1 (stereo unspecified)	50.7	0	0	0	0	0	13.8	50.2
Cc1ccc(C)c(S(=O)(=O)NCC(=O)OCC(=O)Nc2sccc2C(N)=O)c1	49.0	0	0	0	0	0	13.4	32.9
CCCn1c(SCC(=O)NC2CCCCC2)nnc1-c1ccco1	0	0	0	0	0	0	-	-
Brc1ccc(-c2nnc3sc(CNC4CCCC4)cn23)cc1	32	0	0	0	0	0	17	33
COc1ccc(-c2nnc(COc3ccc(Br)cc3C)o2)cc1	0	0	0	0	0	0	-	-
CC(C)CN(C(=O)COC(=O)c1cnc(Cl)c(Cl)c1)c1c(N)n(Cc2ccccc2)c(=O)[nH]c1=O	46.6	0	0	0	0	0	0	50.8
CC(=O)N1CCOc2ccc(S(=O)(=O)N3CCCC(C)C3)cc21 (stereo unspecified)	0	0	0	0	0	?	-	-
Cc1cc(S(=O)(=O)Nc2cccnc2)c(C)s1	0	0	0	0	0	0	-	-
CCOC(=O)C1CCN(C(=O)Nc2ccccc2Cl)CC1	0	0	0	0	0	0	-	-
O=C(Nc1cc(S(=O)(=O)N2CCCCC2)ccc1Cl)c1ccccc1NS(=O)(=O)c1ccc(F)cc1	31	0	0	0	0	0	0	0
O=C(NCC(c1cccs1)N1CCOCC1)c1ccc(Cl)c([N+](=O)[O-])c1 (stereo unspecified)	41.3	0	0	0	0	0	16.3	46.9
O=S(=O)(O)c1nc2ccccc2[nH]1	34.9	0	0	0	0	0	0	0
N#Cc1cc2c(nc1SCC(=O)Nc1nccs1)CCCCC2	39	0	0	0	0	0	0	0
CN(C)c1cccc(NC(=O)c2cccc3ccccc23)c1	0	0	0	0	0	0	-	-
C#CCCCCCCCCC(=O)NCCCC	0	0	0	0	0	0	-	-
COC(=O)C(CC(C)C)NC(=O)/C=C/c1ccc(Cl)cc1 (stereo unspecified)	35	0	0	0	0	0	0	0
O=C(CN(Cc1ccco1)Cc1ccco1)Nc1cc(S(=O)(=O)N2CCCCC2)ccc1Cl	29	0	0	0	0	0	0	0
CCOC(=O)C(=O)N1CCC(C(=O)OCC)CC1	0	0	0	0	0	0	-	-
O=C(NCCc1ccc(Cl)cc1)C1CCN(S(=O)(=O)N2CCCC2)CC1	0	0	0	0	0	0	-	-
COc1ccc(/C=N/NC(=O)CCn2c3ccccc3c3ccccc32)cc1OC	29.2	0	0	0	0	0	0	0
CCN(CC)CCN(C(=O)C1=COCCO1)c1nc2c(OC)ccc(OC)c2s1	0	0	0	0	0	0	-	-
Cc1cccc(NC(=O)COC(=O)c2nn(-c3ccccc3C(F)(F)F)cc2O)c1C	0	0	0	0	0	0	-	-
Cc1cccc(OCCCC(=O)NNC(=O)c2ccccn2)c1	0	0	0	0	0	0	-	-
CC(C)N(Cc1ccccc1)C(=O)COC(=O)c1cnc(Cl)c(Cl)c1	45.3	0	0	0	0	0	33.2	52.3

Screening data: PubChem BioAssay, several laboratories
